Data as given in ChEMBL document CHEMBL1134221, “RPR203494 a pyrimidine analogue of the p38 inhibitor RPR200765A with an improved in vitro potency” (Bioorg Med Chem Lett, 2001).

Legend:
[1] = Stability (%) in rat liver microsomes; format: ADME; details: read-out: % turnover
[2] = Inhibitory concentration against lipopolysaccharide induced TNF-alpha release on human monocytes; format: functional
Summary of the method: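 Adherent human monocytes (100,000 cells/well) are stimulated with LPS (10 ng/mL) for 18 h, with or without compound. Each experiment is run in quadruplicate. TNF-α is measured by sandwich ELISA, and EC50 is calculated for each compound.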

[3] = Inhibitory activity against lipopolysaccharide induced TNF-alpha release on human monocytes at a concentration of 300 nM; format: functional
[4] = Oral bioavailability in rat; format: ADME, organism-based; details: in vivo
Summary of the method: (§1)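 Rat pharmacokinetics with the compound given alone: an iv arm at 1 mg/kg and an oral arm at 5 mg/kg. Plasma profiles give Cmax, Tmax, AUC, terminal half-life, total clearance and Vdss. Absolute oral bioavailability is derived by comparing the oral and iv exposures.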

[5] = molecular target: T1, MAP kinase p38 (Mus musculus, UniProt P47811+O08911+Q9WUI1+Q9Z1B7); experiment: Inhibition of murine Mitogen-activated protein kinase p38; format: protein assay
Summary of the method: (§2)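 Mouse p38 enzyme at 40 ng/well, run 1 h at room temperature. ATF-2 substrate is coated onto plates. Buffer is 25 mM Hepes pH 7.7 with 25 mM MgCl2, 2 mM dithiothreitol, 1 mM sodium orthovanadate and ATP. Phospho-ATF-2 is detected with phospho-specific primary antibodies. IC50 is given as mean±SEM of repeat experiments (n=3).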

[6] = Volume distribution after intravenous administration (1 mg/kg) in rat; format: ADME, organism-based; details: in vivo, read-out: Vdss; summary of the method: as §1
[7] = Terminal half life after intravenous administration (1 mg/kg) in rat; format: ADME, organism-based; details: in vivo; summary of the method: as §1
[8] = Terminal half life in Rat at a oral dose of 5 mg/kg; format: ADME, organism-based; set-up: dose 5 mg/kg, route oral; details: in vivo; summary of the method: as §1
[9] = T max in Rat at a oral dose of 5 mg/kg; format: ADME, organism-based; set-up: dose 5 mg/kg, route oral; details: in vivo; summary of the method: as §1
[10] = Maximum plasma concentration in Rat at a oral dose of 5 mg/kg; format: ADME, organism-based; set-up: dose 5 mg/kg, route oral; details: read-out: CPmax; summary of the method: as §1
[11] = Area under curve after intravenous administration (1 mg/kg) in rat; format: ADME, organism-based; details: in vivo; summary of the method: as §1
[12] = Area under curve in Rat at a oral dose of 5 mg/kg; format: ADME, organism-based; set-up: dose 5 mg/kg, route oral; details: in vivo; summary of the method: as §1
[13] = Oral Bioavailability after intravenous administration (1 mg/kg) in rat; format: ADME, organism-based; details: in vivo, 5 mg/kg, in the assay text read “oral administration (5 mg/kg)” for “intravenous administration (1 mg/kg)”; summary of the method: as §1
[14] = Plasma clearance after intravenous administration (1 mg/kg) in rat; format: ADME, organism-based; details: read-out: Clp (converted); summary of the method: as §1
[15] = molecular target: T1, MAP kinase p38; experiment: Inhibitory activity against p38 kinase (40 ng/well) was determined in mouse; summary of the method: as §2

Row | SMILES | metabolised [1] | EC50 [2] | bioavailability [4] | further results
1 | C[C@]1(C(=O)N2CCOCC2)CO[C@H](c2nc(-c3ccc(F)cc3)c(-c3ccnc(NCCO)n3)[nH]2)OC1 | 18% | 319 nM | – | –
2 | C[C@]1(C(=O)N2CCOCC2)CO[C@H](c2nc(-c3ccc(F)cc3)c(-c3ccnc(N)n3)[nH]2)OC1 | 17.6% | – | – | inhibition at 0.3 µM [3]: 39%
3 | C[C@@H](Nc1nccc(-c2[nH]c([C@H]3OC[C@](C)(C(=O)N4CCOCC4)CO3)nc2-c2ccc(F)cc2)n1)c1ccccc1 | 81% | 10 nM | – | –
4 | C[C@]1(C(=O)N2CCOCC2)CO[C@H](c2nc(-c3ccc(F)cc3)c(-c3ccnc(NCc4ccccn4)n3)[nH]2)OC1 | 25% | 45 nM | 25% | –
5 | COCCCNc1nccc(-c2[nH]c([C@H]3OC[C@](C)(C(=O)N4CCOCC4)CO3)nc2-c2ccc(F)cc2)n1 | – | 54 nM | 15% | IC50 [5]: 7 nM
6 | C[C@]1(C(=O)N2CCOCC2)CO[C@H](c2nc(-c3ccc(F)cc3)c(-c3ccnc(NC4CC4)n3)[nH]2)OC1 | 43.6% | 60 nM | 29% | Vd [6]: 1.2 L/kg; half-life [7]: 1.2 h; half-life [8]: 1.4 h; Tmax [9]: 0.5 h; Cmax [10]: 620 ng/mL; AUC [11]: 580 ng·h/mL; AUC [12]: 1390 ng·h/mL; IC50 [5]: 9 nM; bioavailability [13]: 48%; clearance [14]: 30 mL/min/kg
7 | C[C@]1(C(=O)N2CCOCC2)CO[C@H](c2nc(-c3ccc(F)cc3)c(-c3ccnc(NCc4ccc(F)cc4)n3)[nH]2)OC1 | 44.6% | 62 nM | – | –
8 | CN(C)c1nccc(-c2[nH]c([C@H]3OC[C@](C)(C(=O)N4CCOCC4)CO3)nc2-c2ccc(F)cc2)n1 | 40.7% | – | – | inhibition at 0.3 µM [3]: 8%
9 | C=CCNc1nccc(-c2[nH]c([C@H]3OC[C@](C)(C(=O)N4CCOCC4)CO3)nc2-c2ccc(F)cc2)n1 | 89.1% | 110 nM | – | –
10 | C[C@]1(C(=O)N2CCOCC2)CO[C@H](c2nc(-c3ccc(F)cc3)c(-c3ccnc(NCc4ccccc4)n3)[nH]2)OC1 | 68% | 12 nM | 24% | IC50 [5]: 5 nM
11 | CN(C)CCCNc1nccc(-c2[nH]c([C@H]3OC[C@](C)(C(=O)N4CCOCC4)CO3)nc2-c2ccc(F)cc2)n1 | 18% | – | – | inhibition at 0.3 µM [3]: 27%
12 | C[C@]1(C(=O)N2CCOCC2)CO[C@H](c2nc(-c3ccc(F)cc3)c(-c3ccnc(Nc4cccnc4)n3)[nH]2)OC1 | – | 231 nM | – | –
13 | C[C@]1(C(=O)N2CCOCC2)CO[C@H](c2nc(-c3ccc(F)cc3)c(-c3ccnc(NCc4cccs4)n3)[nH]2)OC1 | 92% | 70 nM | – | –
14 | COc1cccc(Nc2nccc(-c3[nH]c([C@H]4OC[C@](C)(C(=O)N5CCOCC5)CO4)nc3-c3ccc(F)cc3)n2)c1 | 54.1% | 33 nM | 6% | –
15 | C[C@]1(C(=O)N2CCOCC2)CO[C@H](c2nc(-c3ccc(F)cc3)c(-c3ccnc(NCCCO)n3)[nH]2)OC1 | – | 57 nM | 2% | –
16 | C[C@]1(C(=O)N2CCOCC2)CO[C@H](c2nc(-c3ccc(F)cc3)c(-c3ccnc(N4CCCCC4)n3)[nH]2)OC1 | 99% | – | – | inhibition at 0.3 µM [3]: 26%
17 | C[C@]1(C(=O)N2CCOCC2)CO[C@H](c2nc(-c3ccc(F)cc3)c(-c3ccnc(Nc4ccccc4)n3)[nH]2)OC1 | 51% | 54 nM | 29% | IC50 [15]: 16 nM
18 | CNc1nccc(-c2[nH]c([C@H]3OC[C@](C)(C(=O)N4CCOCC4)CO3)nc2-c2ccc(F)cc2)n1 | 8.1% | – | – | inhibition at 0.3 µM [3]: 38%
19 | C[C@H](Nc1nccc(-c2[nH]c([C@H]3OC[C@](C)(C(=O)N4CCOCC4)CO3)nc2-c2ccc(F)cc2)n1)c1ccccc1 | 71% | 1.5 nM | 10% | –
20 | C[C@]1(C(=O)N2CCOCC2)CO[C@H](c2nc(-c3ccc(F)cc3)c(-c3ccnc(NCCC#N)n3)[nH]2)OC1 | – | – | – | inhibition at 0.3 µM [3]: 28%
21 | C[C@]1(C(=O)N2CCOCC2)CO[C@H](c2nc(-c3ccc(F)cc3)c(-c3ccnc(NCC4CC4)n3)[nH]2)OC1 | 87% | 69 nM | – | –
22 | C[C@]1(C(=O)N2CCOCC2)CO[C@H](c2nc(-c3ccc(F)cc3)c(-c3ccnc(NC4CCCCC4)n3)[nH]2)OC1 | 98.6% | 24 nM | – | –
23 | C[C@]1(C(=O)N2CCOCC2)CO[C@H](c2nc(-c3ccc(F)cc3)c(-c3ccnc(NCC(=O)O)n3)[nH]2)OC1 | – | > 10000 nM | – | –
24 | C[C@]1(C(=O)N2CCOCC2)CO[C@H](c2nc(-c3ccc(F)cc3)c(-c3ccnc(Nc4ccncc4)n3)[nH]2)OC1 | – | 41 nM | – | –
25 | COc1ccc(CNc2nccc(-c3[nH]c([C@H]4OC[C@](C)(C(=O)N5CCOCC5)CO4)nc3-c3ccc(F)cc3)n2)cc1 | 23.9% | 49 nM | 1% | –
26 | C[C@]1(C(=O)N2CCOCC2)CO[C@H](c2nc(-c3ccc(F)cc3)c(-c3ccnc(NCCC(=O)O)n3)[nH]2)OC1 | 3.5% | – | – | inhibition at 0.3 µM [3]: 6%
27 | CCCNc1nccc(-c2[nH]c([C@H]3OC[C@](C)(C(=O)N4CCOCC4)CO3)nc2-c2ccc(F)cc2)n1 | – | 124 nM | – | –
28 | CN(C)CCNc1nccc(-c2[nH]c([C@H]3OC[C@](C)(C(=O)N4CCOCC4)CO3)nc2-c2ccc(F)cc2)n1 | 29% | 570 nM | – | –
